From PubChem BioAssay
PDI inh: inhibitors of human PDI, primary screen, biochemical, turbidity, single point, plate reader; 0.052% of 350,000 active; PDI insulin aggregation turbidity, A650, 90 min; Protein disulfide-isomerase (Homo sapiens), P07237; inhibition, % at 10 µM;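 active = mean inhibition across replicates of 30% or more, whatever share of single replicates reach that level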
Cneo AK release: Cryptococcus neoformans cell lysis inducers, primary screen, AK release luminescence, single concentration; C. neoformans lysis, adenylate kinase release luminescence, 4 h; normalised: neutral wells 0, clomiphene wells 100; lysis activity, % at 15 µM; 0.2% of 360,000 active; AID 651654, 2012;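 active = mean lysis activity across replicates of at least 80%, whatever share of replicates individually reach that level; inactive = mean lysis activity below 80%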
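Material: C. neoformans cells; Schedule: 4 h static compound exposure, 37 °C, read 1 h post-reagent; Measured by: adenylate kinase release luminescence; Read-out: signal increase indicating cell lysis; Controls: Clomiphene as positive lysis control.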
F508del corr: F508del CFTR correction, initial screen, CFBE line, single point; activity (quench increase), % at 7.58 µM; 0.36% of 350,000 active; CFBE cells, YFP halide quenching; stimulated with forskolin plus potentiator P3; % fluorescence drop versus neutral controls; AID 720511, 2013;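 active = mean added fluorescence quench of at least 8% versus neutral control, with both replicates also reaching 8%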;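 also: cells transiently co-express mutant CFTR-F508del with the halide-sensitive YFP; corrector assay measuring rescue of mutant channel to the surface after 24 h compound exposure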
DENV2 CPE: inhibitors of DENV2 cytopathic effect, primary screen, cell-based, plate reader, single concentration; CPE inhibition, % at 9.99 µM; 1.7% of 350,000 active; DENV2-infected cells, cytopathic effect rescue; in the data active = CPE inhibition above about 20%, passing the limit was not always enough; tested in BHK-21 cells;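 also: 0% = median of neutral control wells and 100% = median of positive control wells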
Statin myotox sup: suppressors of statin myotoxicity in C2C12 myotubes, primary screen, cell-based, single point, plate reader; C2C12 myotubes + simvastatin, ATP luminescence, 48 h; scaled: DMSO 0, geranylgeraniol control 100; rescue of ATP level, % at 7.49 µM; 0.78% of 330,000 active; AID 602340, 2012;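 active = mean ATP rescue above about 67%, or every replicate alone reaching that limit, limit read from the data, passing the limit was not always enough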;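 also: myotubes were challenged with 10 µM simvastatin during compound exposure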
ERp5 block: inhibitors of ERp5-driven insulin aggregation, primary screen, biochemical, turbidity, absorbance 650 nm, single point. AID 651711, 2012. 90 min. 0.05% of 350,000 active. inhibition, % at 9.99 µM. Protein disulfide-isomerase A6 (Homo sapiens), Q15084;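 active = mean replicate inhibition above about 25%, with every replicate also reaching it, limit read from the data, passing the limit was not always enough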
Target sequence (Q15084 whole entry, looked up): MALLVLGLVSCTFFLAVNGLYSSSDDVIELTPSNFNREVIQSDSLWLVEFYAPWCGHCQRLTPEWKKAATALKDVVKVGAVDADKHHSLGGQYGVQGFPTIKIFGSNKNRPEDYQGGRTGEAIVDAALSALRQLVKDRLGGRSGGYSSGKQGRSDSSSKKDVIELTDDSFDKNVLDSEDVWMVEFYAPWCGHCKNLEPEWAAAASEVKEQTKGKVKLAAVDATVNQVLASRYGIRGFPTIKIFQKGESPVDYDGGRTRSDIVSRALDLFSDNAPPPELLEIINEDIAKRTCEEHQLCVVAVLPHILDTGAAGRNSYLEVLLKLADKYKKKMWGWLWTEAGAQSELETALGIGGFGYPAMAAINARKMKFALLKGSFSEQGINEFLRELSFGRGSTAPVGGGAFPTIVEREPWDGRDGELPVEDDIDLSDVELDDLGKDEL
* = called active by the depositor; ! = not confirmed by another sample. This is a sample that favours compounds with a hit; in the whole collection about 2.3% have one here.

`COCC(=O)N1CC2(C1)[C@@H](c1ccc(-c3ccc(F)cc3)cc1)[C@H](CO)N2C(=O)C1CC1` gave F508del corr 0.7, DENV2 CPE 3.4 and ERp5 block -0.4.
`COc1ccc(CNC(=O)CCOc2ccc(C(C)(C)C)cc2)cc1` gave PDI inh 5.1, Cneo AK release 0.6 and Statin myotox sup 104.3*.
Screening O=C(CCNC(=O)c1ccco1)Nc1ccc(Cl)cc1F returned PDI inh 5.7, Cneo AK release 14.0, F508del corr -0.5, DENV2 CPE 28.2*, Statin myotox sup -1.3 and ERp5 block -1.3.
CCCNC(=O)N1CC2(CCN(CC3CC3)CC2)c2c([nH]c3cc(OC)ccc23)[C@@H]1CO was read as F508del corr -3.5, DENV2 CPE 24.4* and ERp5 block 3.8.
For COc1ccc(NC(=O)N(C)C[C@H]2Oc3ccc(NC(=O)CCN4CCOCC4)cc3C(=O)N([C@H](C)CO)C[C@@H]2C)cc1 the results were PDI inh 6.9, Cneo AK release -2.4, F508del corr -0.5, DENV2 CPE 51.5*!, Statin myotox sup 4.0 and ERp5 block 3.9.
Screening COc1cccc(CN2CC3(C2)CN(C(=O)C2CC2)[C@@H](CO)c2c3c3ccc(OC)cc3n2C)c1 returned F508del corr 2.1 and DENV2 CPE 3.8.
`C[C@@H]1CCCCO[C@@H](CN(C)C(=O)CCC(F)(F)F)[C@H](C)CN([C@@H](C)CO)C(=O)c2cc(NC(=O)c3ccccc3)ccc2O1` gave Cneo AK release -1.9, F508del corr -0.2, DENV2 CPE 14.1 and ERp5 block -0.8.
CCC(C)Sc1cccc(-c2nc3ccc(C)cn3c2NC2CCCCC2)c1 (stereo not drawn) was read as PDI inh -0.5, Cneo AK release 3.1, F508del corr 0.7, DENV2 CPE 60.4*!, Statin myotox sup -39.3 and ERp5 block -4.6.
Screening C[C@H]1CN([C@@H](C)CO)C(=O)c2cccc(NC(=O)NC3CCCCC3)c2O[C@@H]1CN(C)S(=O)(=O)c1ccc(Cl)cc1 returned Cneo AK release -0.2, F508del corr 0.2, DENV2 CPE 26.8*, Statin myotox sup 4.1 and ERp5 block -9.4.
For COc1cccc(-c2ccc([C@H]3[C@H](CO)N4CCCCN(CC5CC5)C[C@@H]34)cc2)c1 the results were Cneo AK release 45.7, F508del corr 2.5, DENV2 CPE 42.1*, Statin myotox sup 0.3 and ERp5 block -1.7.
`O=S(=O)(c1ccccc1)N1N=C(c2ccc(O)cc2)CC1c1ccco1` (stereo not drawn) gave PDI inh 38.2*, Cneo AK release 6.0, F508del corr 1.5, DENV2 CPE -4.1, Statin myotox sup 1.2 and ERp5 block 11.3.
C[C@@H]1CCCCO[C@@H](CN(C)Cc2ccc(C(F)(F)F)cc2)[C@H](C)CN([C@H](C)CO)C(=O)c2cc(NS(=O)(=O)c3cccs3)ccc2O1 was read as Cneo AK release 3.1, F508del corr 2.5, DENV2 CPE -5.0, Statin myotox sup -17.2 and ERp5 block -1.4.
O=C(NCc1ccccc1)C(c1ccccc1F)n1c(=O)c(-c2ccccc2)nc2ccccc21 (stereo not drawn) was read as F508del corr 0.3, DENV2 CPE -13.3 and ERp5 block 4.2.
Cc1cccc(C)c1Nc1nnc(SCc2cc([N+](=O)[O-])cc3c2OCOC3)s1 was read as PDI inh 2.4, Cneo AK release -1.3, F508del corr -2.3, Statin myotox sup 243.7* and ERp5 block -4.6.
C[C@@H]1CN([C@@H](C)CO)C(=O)c2cc(NC(=O)c3ccccc3)ccc2O[C@@H](C)CCCCO[C@H]1CN(C)C(=O)CCC(F)(F)F was read as Cneo AK release -4.1, F508del corr 0.1, DENV2 CPE 0.1 and ERp5 block -1.3.
C[C@@H]1CN([C@H](C)CO)C(=O)c2cc(NS(=O)(=O)c3cccs3)ccc2O[C@@H]1CN(C)C was read as Cneo AK release -3.1, F508del corr 3.4, DENV2 CPE -4.4, Statin myotox sup -15.6 and ERp5 block 9.0.
`CNC(=O)C[C@@H]1CC[C@@H]2[C@H](COc3ccc(NC(=O)c4ccccc4OC)cc3C(=O)N2C)O1` gave Cneo AK release 40.6, F508del corr 2.2, DENV2 CPE 0.8, Statin myotox sup -8.7 and ERp5 block -3.4.
Screening C[C@H](O)C#Cc1ccc([C@H]2[C@@H](CO)N3CCCCN(C(=O)Nc4ccccc4)C[C@@H]23)cc1 returned Cneo AK release -1.7, F508del corr 0.5, DENV2 CPE 23.1*, Statin myotox sup -1.6 and ERp5 block -6.1.
For C[C@@H]1CN([C@H](C)CO)C(=O)c2cc(NC(=O)CCCN(C)C)ccc2O[C@@H](C)CCCCO[C@@H]1CN(C)S(=O)(=O)c1ccc(F)cc1 the results were Cneo AK release -14.2, F508del corr 0.0, DENV2 CPE 4.8 and ERp5 block 1.2.
For C[C@H]1CN([C@@H](C)CO)C(=O)Cc2cc(NC(=O)Nc3ccc(C(F)(F)F)cc3)ccc2O[C@H]1CN(C)S(=O)(=O)c1ccccc1 the results were Cneo AK release 2.2, F508del corr 11.2*, DENV2 CPE -8.4, Statin myotox sup -169.4 and ERp5 block 1.1.
COC(=O)[C@@]12CCCN1[C@H](c1ccc(-c3ccccc3)cc1)[C@@H]1C(=O)N(C)C(=O)[C@@H]12 was read as PDI inh -5.9, Cneo AK release -2.4, F508del corr -5.4, DENV2 CPE 65.5*, Statin myotox sup -6.8 and ERp5 block 0.5.
`Nc1nc(NCc2c(F)cccc2Cl)nn1-c1ccccc1` gave PDI inh -12.6, Cneo AK release 5.2 and Statin myotox sup 101.5*.
`Cc1noc(C)c1S(=O)(=O)Nc1ccc2c(c1)C(=O)N([C@H](C)CO)C[C@H](C)[C@@H](CN(C)S(=O)(=O)c1ccc(F)cc1)OCCCC[C@H](C)O2` gave Cneo AK release 1.4, F508del corr 1.7, DENV2 CPE 0.3 and ERp5 block -4.8.
COc1ccc(S(=O)(=O)N(C)c2ccccc2)c2cccnc12 was read as PDI inh -4.0, Cneo AK release 5.0, F508del corr -0.6, DENV2 CPE 5.4, Statin myotox sup 2.7 and ERp5 block -0.5.
Screening COc1ccc(S(=O)(=O)N(C)C[C@H]2Oc3c(NC(=O)Nc4ccc(C(F)(F)F)cc4)cccc3C(=O)N([C@H](C)CO)C[C@H]2C)cc1 returned Cneo AK release -2.0, F508del corr 1.7, DENV2 CPE 2.2, Statin myotox sup -15.2 and ERp5 block -6.0.
